Experimental data from ChEMBL document CHEMBL3392961, “Synthesis and in vitro characterization of cinnoline and benzimidazole analogues as phosphodiesterase 10A inhibitors” (Bioorg Med Chem Lett, 2015).

Key:
[1] = biological target: cAMP and cAMP-inhibited cGMP 3',5'-cyclic phosphodiesterase 10A (Homo sapiens, UniProt Q9Y233); assay: Inhibition of human recombinant PDE10A catalytic domain pre-incubated for 5 mins before [3H]cAMP substrate addition and measured 20 mins post substrate addition by scintillation proximity assay
Chain of cAMP and cAMP-inhibited cGMP 3',5'-cyclic phosphodiesterase 10A (Q9Y233 whole entry, the tested form may be a part): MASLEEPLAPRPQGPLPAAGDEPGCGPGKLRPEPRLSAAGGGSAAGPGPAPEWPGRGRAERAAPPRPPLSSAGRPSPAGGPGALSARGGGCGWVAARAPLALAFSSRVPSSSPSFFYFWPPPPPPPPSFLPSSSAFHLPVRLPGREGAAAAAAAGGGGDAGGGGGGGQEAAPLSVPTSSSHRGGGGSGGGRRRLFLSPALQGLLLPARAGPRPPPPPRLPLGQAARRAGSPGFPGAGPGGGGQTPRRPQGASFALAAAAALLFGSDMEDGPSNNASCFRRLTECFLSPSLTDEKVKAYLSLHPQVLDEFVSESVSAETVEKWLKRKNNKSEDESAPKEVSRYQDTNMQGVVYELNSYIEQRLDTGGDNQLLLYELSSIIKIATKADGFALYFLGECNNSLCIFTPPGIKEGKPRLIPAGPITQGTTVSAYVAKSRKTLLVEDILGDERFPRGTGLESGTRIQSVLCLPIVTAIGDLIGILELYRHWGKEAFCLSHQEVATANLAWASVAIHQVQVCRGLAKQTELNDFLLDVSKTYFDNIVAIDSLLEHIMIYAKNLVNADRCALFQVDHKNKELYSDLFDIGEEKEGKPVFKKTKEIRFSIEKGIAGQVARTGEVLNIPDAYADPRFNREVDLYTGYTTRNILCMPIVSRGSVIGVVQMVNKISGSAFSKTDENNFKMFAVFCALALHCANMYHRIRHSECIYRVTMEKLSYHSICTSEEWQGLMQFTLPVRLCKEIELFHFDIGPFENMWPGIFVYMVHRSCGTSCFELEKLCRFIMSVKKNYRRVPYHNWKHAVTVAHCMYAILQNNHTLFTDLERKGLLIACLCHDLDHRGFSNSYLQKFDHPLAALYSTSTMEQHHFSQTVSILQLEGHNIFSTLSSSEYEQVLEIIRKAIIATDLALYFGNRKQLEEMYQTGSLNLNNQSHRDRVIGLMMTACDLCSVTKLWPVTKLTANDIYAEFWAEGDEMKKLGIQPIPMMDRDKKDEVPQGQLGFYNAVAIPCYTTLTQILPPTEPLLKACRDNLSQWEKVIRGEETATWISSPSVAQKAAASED

[2] = biological target: cGMP-inhibited 3',5'-cyclic phosphodiesterase 3A (Homo sapiens, UniProt Q14432); assay: Inhibition of human recombinant PDE3A pre-incubated for 5 mins before [3H]cAMP substrate addition and measured 20 mins post substrate addition by scintillation proximity assay
Chain of cGMP-inhibited 3',5'-cyclic phosphodiesterase 3A (Q14432 whole entry): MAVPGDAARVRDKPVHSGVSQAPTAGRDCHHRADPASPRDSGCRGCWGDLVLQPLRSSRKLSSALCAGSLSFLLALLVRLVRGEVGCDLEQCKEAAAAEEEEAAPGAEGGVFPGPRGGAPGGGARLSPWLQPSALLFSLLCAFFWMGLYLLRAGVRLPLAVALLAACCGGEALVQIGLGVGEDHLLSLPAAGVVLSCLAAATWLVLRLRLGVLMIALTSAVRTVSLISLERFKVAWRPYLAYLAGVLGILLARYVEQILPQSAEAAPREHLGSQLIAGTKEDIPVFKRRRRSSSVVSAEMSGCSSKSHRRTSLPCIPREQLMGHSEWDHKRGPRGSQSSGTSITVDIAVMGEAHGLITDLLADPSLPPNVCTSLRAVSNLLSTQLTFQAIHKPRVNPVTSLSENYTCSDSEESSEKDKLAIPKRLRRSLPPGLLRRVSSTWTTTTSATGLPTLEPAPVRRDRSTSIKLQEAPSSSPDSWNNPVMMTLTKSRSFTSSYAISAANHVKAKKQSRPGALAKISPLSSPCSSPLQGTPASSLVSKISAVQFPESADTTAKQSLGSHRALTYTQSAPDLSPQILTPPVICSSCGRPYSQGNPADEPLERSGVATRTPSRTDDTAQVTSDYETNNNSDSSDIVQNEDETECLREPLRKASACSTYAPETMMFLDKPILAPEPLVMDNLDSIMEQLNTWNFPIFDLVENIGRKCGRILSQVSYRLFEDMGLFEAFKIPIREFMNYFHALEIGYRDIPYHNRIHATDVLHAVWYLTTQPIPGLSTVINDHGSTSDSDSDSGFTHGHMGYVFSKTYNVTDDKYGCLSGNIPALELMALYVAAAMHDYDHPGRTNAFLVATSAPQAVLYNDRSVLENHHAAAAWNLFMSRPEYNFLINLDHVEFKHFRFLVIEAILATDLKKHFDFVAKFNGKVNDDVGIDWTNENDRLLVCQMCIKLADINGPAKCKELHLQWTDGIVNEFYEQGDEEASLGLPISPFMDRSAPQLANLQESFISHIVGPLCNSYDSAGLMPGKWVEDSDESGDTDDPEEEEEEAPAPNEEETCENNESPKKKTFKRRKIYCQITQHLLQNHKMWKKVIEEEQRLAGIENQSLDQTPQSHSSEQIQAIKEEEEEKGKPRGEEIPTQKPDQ
Procedure, shortened: (§1)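 Scintillation proximity assay on a fixed amount of recombinant human PDE enzyme, run across varying inhibitor concentrations. The tritiated cyclic nucleotide substrate was used at 1/3 of Km. Background was subtracted, counts were plotted against inhibitor concentration, and IC50 was fitted by non-linear regression. Values are mean ± SD from at least three experiments.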

[3] = biological target: cGMP-inhibited 3',5'-cyclic phosphodiesterase 3B (Homo sapiens, UniProt Q13370); assay: Inhibition of human recombinant PDE3B pre-incubated for 5 mins before [3H]cAMP substrate addition and measured 20 mins post substrate addition by scintillation proximity assay; procedure, shortened: as §1
Chain of cGMP-inhibited 3',5'-cyclic phosphodiesterase 3B (Q13370 whole entry): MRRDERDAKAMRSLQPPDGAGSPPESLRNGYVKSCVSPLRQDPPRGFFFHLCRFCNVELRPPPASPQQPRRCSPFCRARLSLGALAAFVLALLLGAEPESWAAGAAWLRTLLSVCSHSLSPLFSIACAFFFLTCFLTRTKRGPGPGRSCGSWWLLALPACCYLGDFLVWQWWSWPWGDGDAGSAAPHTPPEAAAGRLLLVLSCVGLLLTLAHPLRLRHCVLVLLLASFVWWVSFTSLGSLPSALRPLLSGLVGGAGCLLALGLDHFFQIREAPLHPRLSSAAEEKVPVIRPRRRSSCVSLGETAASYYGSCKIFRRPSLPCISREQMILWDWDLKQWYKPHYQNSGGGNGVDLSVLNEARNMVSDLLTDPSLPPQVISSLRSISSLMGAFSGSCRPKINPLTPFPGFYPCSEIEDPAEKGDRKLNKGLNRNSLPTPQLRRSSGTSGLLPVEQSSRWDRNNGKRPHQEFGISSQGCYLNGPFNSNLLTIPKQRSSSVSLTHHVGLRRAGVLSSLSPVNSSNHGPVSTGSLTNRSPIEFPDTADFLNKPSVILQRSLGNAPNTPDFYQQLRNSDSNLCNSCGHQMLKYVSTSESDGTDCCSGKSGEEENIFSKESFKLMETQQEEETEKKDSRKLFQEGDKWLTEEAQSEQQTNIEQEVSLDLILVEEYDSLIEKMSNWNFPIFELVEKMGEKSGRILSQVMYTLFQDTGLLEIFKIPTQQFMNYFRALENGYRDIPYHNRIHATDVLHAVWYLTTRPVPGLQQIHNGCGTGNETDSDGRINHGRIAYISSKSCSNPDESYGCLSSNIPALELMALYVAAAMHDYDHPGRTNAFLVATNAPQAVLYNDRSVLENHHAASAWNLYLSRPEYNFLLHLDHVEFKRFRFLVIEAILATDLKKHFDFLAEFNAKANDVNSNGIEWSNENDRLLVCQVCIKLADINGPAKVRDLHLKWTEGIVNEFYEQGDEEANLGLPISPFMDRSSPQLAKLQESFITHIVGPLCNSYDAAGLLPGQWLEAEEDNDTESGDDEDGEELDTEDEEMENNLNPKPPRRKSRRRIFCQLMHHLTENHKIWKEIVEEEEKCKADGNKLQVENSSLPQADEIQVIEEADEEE

[4] = biological target: 3',5'-cyclic-AMP phosphodiesterase 4A (Homo sapiens, UniProt P27815); assay: Inhibition of human recombinant PDE4A pre-incubated for 5 mins before [3H]cAMP substrate addition and measured 20 mins post substrate addition by scintillation proximity assay; procedure, shortened: as §1
Chain of 3',5'-cyclic-AMP phosphodiesterase 4A (P27815 whole entry): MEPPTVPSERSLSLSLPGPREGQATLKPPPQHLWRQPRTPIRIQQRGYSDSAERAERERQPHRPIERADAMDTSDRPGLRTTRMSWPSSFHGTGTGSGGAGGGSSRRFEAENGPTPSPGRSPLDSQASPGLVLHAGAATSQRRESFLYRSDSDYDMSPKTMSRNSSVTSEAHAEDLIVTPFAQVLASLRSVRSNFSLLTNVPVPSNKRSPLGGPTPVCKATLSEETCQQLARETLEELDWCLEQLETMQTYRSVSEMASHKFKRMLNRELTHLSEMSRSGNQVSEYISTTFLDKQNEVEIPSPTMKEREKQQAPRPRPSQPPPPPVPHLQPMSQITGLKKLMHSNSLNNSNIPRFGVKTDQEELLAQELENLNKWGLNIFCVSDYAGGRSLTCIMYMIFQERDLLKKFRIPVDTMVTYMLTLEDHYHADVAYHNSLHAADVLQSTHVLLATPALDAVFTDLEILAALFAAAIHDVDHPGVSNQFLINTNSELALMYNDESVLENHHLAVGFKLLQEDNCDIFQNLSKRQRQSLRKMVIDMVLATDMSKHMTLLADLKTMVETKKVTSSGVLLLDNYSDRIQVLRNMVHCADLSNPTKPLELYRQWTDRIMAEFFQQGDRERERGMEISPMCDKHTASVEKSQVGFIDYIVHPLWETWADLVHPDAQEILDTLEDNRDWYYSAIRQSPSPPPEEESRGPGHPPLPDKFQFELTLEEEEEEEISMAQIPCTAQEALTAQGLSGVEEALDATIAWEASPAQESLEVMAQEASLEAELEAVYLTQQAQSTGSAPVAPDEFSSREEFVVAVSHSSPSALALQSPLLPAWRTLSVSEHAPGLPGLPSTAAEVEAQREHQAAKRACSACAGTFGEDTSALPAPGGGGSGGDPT

[5] = biological target: 3',5'-cyclic-AMP phosphodiesterase 4B (Homo sapiens, UniProt Q07343); assay: Inhibition of human recombinant PDE4B pre-incubated for 5 mins before [3H]cAMP substrate addition and measured 20 mins post substrate addition by scintillation proximity assay; procedure, shortened: as §1
Chain of 3',5'-cyclic-AMP phosphodiesterase 4B (Q07343 whole entry): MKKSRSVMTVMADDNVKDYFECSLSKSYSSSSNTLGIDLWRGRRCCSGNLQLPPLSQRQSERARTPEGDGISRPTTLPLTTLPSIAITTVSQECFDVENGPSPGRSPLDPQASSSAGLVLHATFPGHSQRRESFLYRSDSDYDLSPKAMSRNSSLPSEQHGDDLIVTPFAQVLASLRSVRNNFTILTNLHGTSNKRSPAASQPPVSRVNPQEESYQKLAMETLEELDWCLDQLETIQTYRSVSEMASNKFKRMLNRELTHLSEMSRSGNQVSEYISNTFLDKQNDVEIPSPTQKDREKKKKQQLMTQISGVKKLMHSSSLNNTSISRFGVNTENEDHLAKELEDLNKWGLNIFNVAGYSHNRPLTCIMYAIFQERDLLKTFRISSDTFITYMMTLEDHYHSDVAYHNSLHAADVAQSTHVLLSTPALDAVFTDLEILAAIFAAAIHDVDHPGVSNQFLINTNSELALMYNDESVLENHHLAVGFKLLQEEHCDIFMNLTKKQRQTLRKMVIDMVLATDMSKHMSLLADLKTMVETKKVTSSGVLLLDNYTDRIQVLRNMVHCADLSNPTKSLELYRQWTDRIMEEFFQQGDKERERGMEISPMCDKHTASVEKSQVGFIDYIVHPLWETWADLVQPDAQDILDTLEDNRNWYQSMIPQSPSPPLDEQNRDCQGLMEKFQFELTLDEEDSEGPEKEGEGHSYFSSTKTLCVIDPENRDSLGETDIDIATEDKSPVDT

IC50 ([1]; read-out: IC50) [µM]	SMILES	other results
0.518	COc1cc2c(-c3cnc(N4CCC(O)(c5ccc(F)nc5)CC4)c(C)c3)cnnc2cc1OCc1ccc2ccccc2n1	–
1.55	COc1cc2c(-c3ccc(N4CCC(O)(c5cccnc5)CC4)nc3)cnnc2cc1OCc1ccccc1	–
0.008	COc1ccc(-c2cccnc2Oc2ccc(C(=O)c3nc4ccccc4n3C)cc2)cc1	–
0.0793	COc1cc2c(-c3cnc(N4CCC(O)(c5ccc(F)nc5)CC4)c(C)c3)cnnc2cc1OCCCF	–
0.00152	COc1cc2nncc(-c3cnc(N4CCC(O)(c5cccnc5)CC4)c(C)c3)c2cc1OC	IC50 [2]: 3.07 µM; IC50 [3]: 4.11 µM; IC50 [4]: 7.83 µM; IC50 [5]: 8.73 µM
6.62	COc1cc2c(-c3ccc(N4CCC(O)(c5cccnc5)CC4)nc3)cnnc2cc1O	–
> 1.9	CC(=O)N1CCC(C(=O)c2cccnc2Oc2ccc(C(=O)c3nc4ccccc4n3C)cc2)CC1	–

Continued, compound first:

SMILES	IC50 ([1]; read-out: IC50) [µM]	other results
COc1cc2nncc(-c3cnc(N4CCC(O)(c5ccc(Cl)nc5)CC4)c(C)c3)c2cc1OC	0.0098	–
COc1cc2c(-c3ccc(N4CCC(C)(O)CC4)nc3)cnnc2cc1O	10.8	–
Cc1cc(-c2cnnc3cc4c(cc23)OCO4)cnc1N1CCC(O)(c2ccc(F)nc2)CC1	–	IC50 [1]: Not Active
Cc1cc(-c2cnnc3ccccc23)cnc1N1CCC(O)(c2ccc(F)nc2)CC1	–	IC50 [1]: Not Active
COc1cc2nncc(-c3cnc(N4CCC(O)(c5ccc(F)nc5)CC4)c(C)c3)c2cc1OC	0.00286	IC50 [2]: 3.7 µM; IC50 [3]: 6.54 µM; IC50 [4]: 25.4 µM; IC50 [5]: 30.6 µM
Cn1c(C(=O)c2ccc(Oc3ncccc3-c3cccnc3)cc2)nc2ccccc21	0.00373	IC50 [2]: 167 µM; IC50 [3]: 234 µM; IC50 [4]: 40.3 µM; IC50 [5]: 25.9 µM
Cn1c(C(=O)c2ccc(Oc3ncccc3C(=O)c3ccccc3)cc2)nc2ccccc21	–	IC50 [1]: Not Active
COc1ccc(C(=O)c2cccnc2Oc2ccc(C(=O)c3nc4ccccc4n3C)cc2)cc1	–	IC50 [1]: Not Active
COc1cc2c(-c3ccc(N4CCC(C)(O)CC4)nc3)cnnc2cc1OCc1ccccc1	4.25	–
COc1cc2nncc(-c3ccc(N4CCC(C)(O)CC4)nc3)c2cc1OC	0.0184	–
COc1cc2nncc(-c3ccc(N4CCC(O)(c5cccnc5)CC4)nc3)c2cc1OC	0.014	–
COc1cc2nncc(-c3cnc(N4CCC(O)(c5cccnc5)CC4)c(Cl)c3)c2cc1OC	0.00552	–
Cn1c(C(=O)c2ccc(Oc3ncccc3-c3ccccc3)cc2)nc2ccccc21	0.0186	–
COc1cc2c(-c3cnc(N4CCC(O)(c5ccc(F)nc5)CC4)c(C)c3)cnnc2cc1OCc1ccccc1	0.35	–
